Results published in ChEMBL document CHEMBL1144191, “Synthesis and evaluation of a spiro-isobenzofuranone class of histamine H3 receptor inverse agonists” (Bioorg Med Chem Lett, 2008).

Assays:
Histamine H3 receptor = Histamine H3 receptor (Homo sapiens, UniProt Q9Y5N1); experiment: Inverse agonist activity at human cloned histamine H3 receptor assessed as inhibition of (R)-alpha-methylhistamine-induced [35S]GTPgammaS binding; type: functional
Outline: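 [35S]GTPγS binding assay in membranes isolated from cells transfected with cloned human H3 receptors.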

[1] = Plasma concentration in Sprague-Dawley rat at 10 mg/kg, po after 2 hrs; type: ADME, organism-based; set-up: dose 10 mg/kg, route oral; details: read-out: Drug uptake
Outline: (§1)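 SD rats, n = 3 (mean), dosed orally at 10 mg/kg. Plasma, brain and cerebrospinal fluid levels measured at 2 h post-dose; brain expressed as nmol/g, plasma and CSF as µM.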

[2] = Half life in Sprague-Dawley rat at 3 mg/kg, po; type: ADME, organism-based; set-up: dose 3 mg/kg, route oral; details: in vivo
Outline: (§2)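 Sprague-Dawley rats, n = 3, mean values reported; dosed iv at 1 mg/kg or orally at 3 mg/kg. Parameters derived from the plasma profile: half-life, Vdss, plasma clearance (iv), Tmax, Cmax and oral bioavailability (po).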

[3] = Bioavailability in Sprague-Dawley rat at 3 mg/kg, po; type: ADME, organism-based; details: in vivo; outline: as §2
[4] = Tmax in Sprague-Dawley rat at 3 mg/kg, po; type: ADME, organism-based; set-up: dose 3 mg/kg, route oral; details: in vivo; outline: as §2
[5] = Volume of distribution at steady state in Sprague-Dawley rat at 1 mg/kg, iv; type: ADME, organism-based; set-up: dose 1 mg/kg, route intravenous; details: in vivo, read-out: Vdss; outline: as §2
Histamine H2 receptor = Histamine H2 receptor (Homo sapiens, UniProt P25021); experiment: Inhibition of histamine H2 receptor
[6] = Metabolic stability in cryopreserved rat hepatocytes assessed as hepatic clearance by serum incubation method; type: ADME, cell-based, Liver, Hepatocyte
Outline: (§3)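 Hepatic clearance estimated by the serum incubation method in human and rat hepatocytes, expressed as mL/min/kg.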

[7] = Plasma clearance in Sprague-Dawley rat at 1 mg/kg, iv; type: ADME, organism-based; set-up: dose 1 mg/kg, route intravenous; outline: as §2
[8] = Drug concentration in Sprague-Dawley rat cerebrospinal fluid at 10 mg/kg, po after 2 hrs; type: ADME, organism-based; set-up: dose 10 mg/kg, route oral; details: read-out: Drug uptake; outline: as §1
Histamine H4 receptor = Histamine H4 receptor (Homo sapiens, UniProt Q9H3N8); experiment: Inhibition of histamine H4 receptor
[9] = Metabolic stability in cryopreserved human hepatocytes assessed as hepatic clearance by serum incubation method; type: ADME, cell-based, Liver, Hepatocyte; outline: as §3
Brain [10] = experiment: Drug concentration in Sprague-Dawley rat brain at 10 mg/kg, po after 2 hrs; type: ADME, organism-based; set-up: dose 10 mg/kg, route oral; details: in vivo; outline: as §1
[11] = Cmax in Sprague-Dawley rat at 3 mg/kg, po; type: ADME, organism-based; set-up: dose 3 mg/kg, route oral; details: in vivo; outline: as §2
[12] = Half life in Sprague-Dawley rat at 1 mg/kg, iv; type: ADME, organism-based; set-up: dose 1 mg/kg, route intravenous; details: in vivo; outline: as §2
Histamine H1 receptor = Histamine H1 receptor (Homo sapiens, UniProt P35367); experiment: Inhibition of histamine H1 receptor
[13] = Drug concentration in Sprague-Dawley rat cerebrospinal fluid at 1 mg/kg, iv after 10 mins; type: ADME, organism-based; set-up: dose 1 mg/kg, route intravenous; details: read-out: Drug uptake
Outline: (§4)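 SD rats, n = 3 (mean), dosed iv at 1 mg/kg. Plasma, brain and CSF levels measured 10 min after dosing; brain expressed as nmol/g, plasma and CSF as µM.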

Brain [14] = experiment: Drug concentration in Sprague-Dawley rat brain at 1 mg/kg, iv after 10 mins; type: ADME, organism-based; set-up: dose 1 mg/kg, route intravenous; details: in vivo; outline: as §4
LLC-PK1 [15] = experiment: Ratio of permeability from basolateral to apical over apical to basolateral side of pig LLC-PK1 cells transfected with human MDR1 by P-gp transport assay; type: ADME, cell-based, Sus scrofa
Outline: (§5)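 Transcellular transport measured across LLC-PK1 cell monolayers transfected with human MDR1 or mouse mdr1a. Ratio computed as (B-to-A)/(A-to-B) permeability; mean of n ≥ 3. Ratio above 3.0 taken to indicate a P-gp substrate.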

[16] = Plasma concentration in Sprague-Dawley rat at 1 mg/kg, iv after 10 mins; type: ADME, organism-based; set-up: dose 1 mg/kg, route intravenous; details: read-out: Drug uptake; outline: as §4
[17] = target: Voltage-gated inwardly rectifying potassium channel KCNH2 (Homo sapiens, UniProt Q12809); experiment: Displacement of [35S]N-[(4R)-1'-[(2R)-6-cyano-1,2,3,4-tetrahydro-2-naphthalenyl]-3,4-dihydro-4-hydroxyspiro[2H-1-benzopyran-2,4'-piperidin]-6-yl]methanesulfonamide from human ERG in HEK293 cells; type: cell-based
LLC-PK1 [18] = experiment: Ratio of permeability from basolateral to apical over apical to basolateral side of pig LLC-PK1 cells transfected with mouse MDR1a by P-gp transport assay; type: ADME, cell-based, Sus scrofa; outline: as §5

Sequence of Histamine H3 receptor (Q9Y5N1 whole entry): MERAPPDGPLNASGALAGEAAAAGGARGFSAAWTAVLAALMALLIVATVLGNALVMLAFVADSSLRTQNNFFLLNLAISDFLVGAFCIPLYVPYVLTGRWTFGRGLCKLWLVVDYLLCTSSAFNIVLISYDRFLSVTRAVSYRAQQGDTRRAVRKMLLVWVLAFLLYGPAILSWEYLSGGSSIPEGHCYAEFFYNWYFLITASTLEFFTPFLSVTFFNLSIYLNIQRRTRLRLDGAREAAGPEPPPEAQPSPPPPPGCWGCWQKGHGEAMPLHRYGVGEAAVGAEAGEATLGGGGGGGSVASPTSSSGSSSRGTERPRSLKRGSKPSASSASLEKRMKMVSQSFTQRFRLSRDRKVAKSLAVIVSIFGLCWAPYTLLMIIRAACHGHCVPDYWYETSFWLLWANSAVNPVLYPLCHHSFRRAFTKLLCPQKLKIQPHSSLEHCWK
Sequence of Histamine H4 receptor (Q9H3N8 whole entry): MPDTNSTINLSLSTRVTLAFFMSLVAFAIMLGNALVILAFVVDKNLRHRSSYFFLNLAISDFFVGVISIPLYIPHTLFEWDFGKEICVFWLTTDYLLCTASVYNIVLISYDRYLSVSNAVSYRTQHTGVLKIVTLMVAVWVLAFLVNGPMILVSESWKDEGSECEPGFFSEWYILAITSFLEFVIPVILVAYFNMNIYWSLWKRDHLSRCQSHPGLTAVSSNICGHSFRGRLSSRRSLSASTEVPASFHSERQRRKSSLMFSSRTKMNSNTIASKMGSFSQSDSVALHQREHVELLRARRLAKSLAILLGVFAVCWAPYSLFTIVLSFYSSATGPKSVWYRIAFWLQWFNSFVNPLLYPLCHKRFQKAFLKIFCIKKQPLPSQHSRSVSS
Sequence of Histamine H2 receptor (P25021 whole entry): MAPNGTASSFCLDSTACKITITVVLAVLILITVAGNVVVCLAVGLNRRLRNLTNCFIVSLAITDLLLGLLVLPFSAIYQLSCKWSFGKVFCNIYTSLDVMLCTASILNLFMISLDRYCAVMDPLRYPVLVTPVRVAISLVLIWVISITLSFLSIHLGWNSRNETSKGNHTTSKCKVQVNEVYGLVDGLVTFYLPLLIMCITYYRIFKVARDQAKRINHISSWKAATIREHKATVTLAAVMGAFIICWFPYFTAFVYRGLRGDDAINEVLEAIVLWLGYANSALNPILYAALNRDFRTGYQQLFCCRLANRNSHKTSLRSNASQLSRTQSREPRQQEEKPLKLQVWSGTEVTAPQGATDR
Sequence of Histamine H1 receptor (P35367 whole entry): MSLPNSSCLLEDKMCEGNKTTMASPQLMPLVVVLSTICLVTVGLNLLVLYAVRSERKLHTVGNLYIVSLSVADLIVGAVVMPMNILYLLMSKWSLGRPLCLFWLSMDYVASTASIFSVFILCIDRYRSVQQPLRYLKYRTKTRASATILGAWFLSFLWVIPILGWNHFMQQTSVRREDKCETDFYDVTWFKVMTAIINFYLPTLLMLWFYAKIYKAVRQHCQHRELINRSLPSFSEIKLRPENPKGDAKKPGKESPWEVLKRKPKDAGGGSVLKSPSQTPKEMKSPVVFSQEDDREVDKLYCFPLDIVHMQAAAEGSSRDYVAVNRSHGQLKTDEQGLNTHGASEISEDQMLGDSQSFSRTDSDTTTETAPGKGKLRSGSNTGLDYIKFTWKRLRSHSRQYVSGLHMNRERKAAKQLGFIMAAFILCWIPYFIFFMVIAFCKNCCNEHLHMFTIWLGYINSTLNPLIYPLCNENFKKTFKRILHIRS
Sequence of Voltage-gated inwardly rectifying potassium channel KCNH2 (Q12809 whole entry): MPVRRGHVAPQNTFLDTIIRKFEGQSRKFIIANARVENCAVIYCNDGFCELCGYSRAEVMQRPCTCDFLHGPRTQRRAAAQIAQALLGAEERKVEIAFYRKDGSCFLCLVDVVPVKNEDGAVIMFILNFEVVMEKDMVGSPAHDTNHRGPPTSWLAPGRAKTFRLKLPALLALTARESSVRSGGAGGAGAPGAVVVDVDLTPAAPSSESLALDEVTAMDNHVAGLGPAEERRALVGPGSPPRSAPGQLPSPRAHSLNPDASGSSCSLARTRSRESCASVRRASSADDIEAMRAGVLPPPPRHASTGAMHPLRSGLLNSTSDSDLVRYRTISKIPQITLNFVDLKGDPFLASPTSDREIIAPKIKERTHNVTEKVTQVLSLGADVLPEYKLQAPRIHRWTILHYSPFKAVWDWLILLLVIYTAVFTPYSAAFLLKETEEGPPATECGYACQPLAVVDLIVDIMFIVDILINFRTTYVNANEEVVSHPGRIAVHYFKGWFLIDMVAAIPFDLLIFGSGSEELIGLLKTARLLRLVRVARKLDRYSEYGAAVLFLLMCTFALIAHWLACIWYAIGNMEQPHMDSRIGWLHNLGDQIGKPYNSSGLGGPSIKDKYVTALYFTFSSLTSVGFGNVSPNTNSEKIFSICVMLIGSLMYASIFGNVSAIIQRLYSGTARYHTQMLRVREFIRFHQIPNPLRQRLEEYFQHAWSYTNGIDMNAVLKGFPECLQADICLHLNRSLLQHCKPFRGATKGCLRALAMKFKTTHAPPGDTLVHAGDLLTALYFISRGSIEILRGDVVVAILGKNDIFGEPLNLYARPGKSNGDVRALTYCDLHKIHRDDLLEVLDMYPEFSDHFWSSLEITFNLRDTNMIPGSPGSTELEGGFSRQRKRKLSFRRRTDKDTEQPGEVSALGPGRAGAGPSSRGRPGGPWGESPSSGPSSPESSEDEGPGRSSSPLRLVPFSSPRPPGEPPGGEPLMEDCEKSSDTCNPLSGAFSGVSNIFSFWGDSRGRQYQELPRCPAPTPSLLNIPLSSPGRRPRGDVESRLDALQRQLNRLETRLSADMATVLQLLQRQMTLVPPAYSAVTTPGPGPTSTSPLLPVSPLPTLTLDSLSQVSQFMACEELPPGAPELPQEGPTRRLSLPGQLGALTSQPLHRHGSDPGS

CN(CCN1CCCCC1)C(=O)N1CCC(C#N)(c2ccccc2)CC1
IC50 (Histamine H3 receptor): 267 nM

CN(CCN1CCCCC1)C(=O)N1CCC2(CC1)OC(=O)c1ccccc12
IC50 (Histamine H3 receptor): 21 nM

CN(CCN1CCCCC1)C(=O)N1CCC2(CC1)OCc1ccccc12
IC50 (Histamine H3 receptor): 387 nM

COc1cccc2c1[C@]1(CC[C@@H](C(=O)N(C)CCN3CCCCC3)CC1)OC2=O
IC50 (Histamine H3 receptor): 3.6 nM

CN(CCN1CCCCC1)C(=O)N1CCC(Cc2ccccc2)CC1
IC50 (Histamine H3 receptor): 393 nM

CN(CCN1CCCCC1)C(=O)N1CCN(c2ccccc2Cl)CC1
IC50 (Histamine H3 receptor): > 1000 nM

CN(CCN1CCCCC1)C(=O)N1CCN(c2cccc(Cl)c2)CC1
IC50 (Histamine H3 receptor): 297 nM

CN(CCN1CCCCC1)C(=O)N1CCC2(CC1)Cc1ccccc1C(=O)O2
IC50 (Histamine H3 receptor): 380 nM

CN(CCN1CCCCC1)C(=O)N1CCC(c2cccc3ccccc23)CC1
IC50 (Histamine H3 receptor): 343 nM

CN(CCN1CCCCC1)C(=O)N1CCC(c2ccccc2)CC1
IC50 (Histamine H3 receptor): 893 nM

CN(CCN1CCCCC1)C(=O)N1CCC(O)(c2ccccc2)CC1
IC50 (Histamine H3 receptor): > 1000 nM

CN(CCN1CCCCC1)C(=O)N1CCN(c2ccccc2)CC1
IC50 (Histamine H3 receptor): 506 nM

CN(CCN1CCCCC1)C(=O)N1CCN(c2ccc(Cl)cc2)CC1
IC50 (Histamine H3 receptor): 160 nM

CN(CCN1CCCCC1)C(=O)N1CCC(C(C)(C)C)CC1
IC50 (Histamine H3 receptor): > 1000 nM

CN(CCN1CCCCC1)C(=O)N1CCC2(CC1)NC(=O)c1ccccc1N2
IC50 (Histamine H3 receptor): 560 nM

CN(CCN1CCCCC1)C(=O)N1CCC(c2ccc3ccccc3c2)CC1
IC50 (Histamine H3 receptor): 110 nM

CN(CCN1CCCCC1)C(=O)N1CCC2(CC1)CC(=O)c1ccccc1O2
IC50 (Histamine H3 receptor): 68 nM

CN(CCN1CCCCC1)C(=O)N1CCC2(CC1)c1ccccc1C(=O)N2C
IC50 (Histamine H3 receptor): 45 nM

CN(CCN1CCCCC1)C(=O)N1CCC2(CC1)Cc1ccccc1C2
IC50 (Histamine H3 receptor): 530 nM

CN(CCN1CCCCC1)C(=O)N1CCc2ccccc2C1
IC50 (Histamine H3 receptor): 680 nM

CN(CCN1CCCCC1)C(=O)N1CCC2(CC1)NC(=O)c1ccccc12
IC50 (Histamine H3 receptor): 53 nM

CN(CCN1CCCCC1)C(=O)N1CCC(C(=O)c2ccccc2)CC1
IC50 (Histamine H3 receptor): 237 nM

COc1ccc2c(c1)[C@]1(CC[C@@H](C(=O)N(C)CCN3CCCCC3)CC1)OC2=O
IC50 (Histamine H3 receptor): 18 nM

COc1ccc2c(c1)C(=O)O[C@]21CC[C@H](C(=O)N(C)CCN2CCCCC2)CC1
concentration at 2 h [1]: 270 nM
half-life [2]: 1.4 h
bioavailability [3]: 7%
Tmax [4]: 0.3 h
Vd [5]: 7.2 L/kg
IC50 (Histamine H2 receptor): > 10000 nM
CLhep predicted [6]: 54 mL/min/kg
clearance [7]: 74 mL/min/kg
concentration at 2 h [8]: 58 nM
IC50 (Histamine H4 receptor): > 10000 nM
CLhep predicted [9]: 18 mL/min/kg
Drug uptake (Brain [10]): 0.48 nmol/g
IC50 (Histamine H3 receptor): 0.54 nM
Cmax [11]: 60 nM
half-life [12]: 1.4 h
IC50 (Histamine H1 receptor): > 10000 nM

CN(CCN1CCCCC1)C(=O)[C@H]1CC[C@@]2(CC1)OC(=O)c1ccccc12
concentration at 10 min [13]: 370 nM
Drug uptake (Brain [14]): 2.4 nmol/g
Ratio (LLC-PK1 [15]): 1.2
IC50 (Histamine H2 receptor): > 10000 nM
CLhep predicted [6]: 59 mL/min/kg
clearance [7]: 97 mL/min/kg
IC50 (Histamine H4 receptor): > 10000 nM
concentration at 10 min [16]: 1500 nM
CLhep predicted [9]: 18 mL/min/kg
IC50 [17]: > 10000 nM
IC50 (Histamine H3 receptor): 0.72 nM
IC50 (Histamine H1 receptor): > 10000 nM
Ratio (LLC-PK1 [18]): 2

CN(CCN1CCCCC1)C(=O)N1CCC2(CC1)CC(=O)c1ccccc12
IC50 (Histamine H3 receptor): 43 nM

CN(CCN1CCCCC1)C(=O)N1CCC2(CC1)NC(=O)Cc1ccccc12
IC50 (Histamine H3 receptor): 783 nM

CN(CCN1CCCCC1)C(=O)N1CCC2(CC1)OC(=O)Nc1ccccc12
IC50 (Histamine H3 receptor): > 1000 nM

CN(CCN1CCCCC1)C(=O)N1CCC(c2ccccc2)(c2ccccc2)CC1
IC50 (Histamine H3 receptor): 98 nM
